Test results reported in ChEMBL document CHEMBL1148788 (J Med Chem, 2007).
Calls of active or inactive are those of the source. No cut-off for these calls is given here.

Experiments:
[1] = molecular target: Neuronal acetylcholine receptor; alpha4/beta4 (Rattus norvegicus, UniProt P09483+P12392); experiment: Displacement of [3H]epibatidine from recombinant rat alpha-4-beta-4 nAChr in HEK293 cell line; type: cell-based
[2] = Displacement of [3H]methyllycaconitine from chimeric alpha7nAChR R79A mutant/5HT3A receptor R79A mutant in tsA201 cells; type: cell-based, Homo sapiens
Summary of the method: (§1)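 tsA-201 cells transiently transfected with 4 µg WT or mutant α7/5-HT3A chimera and assayed 2 days later. Membranes washed twice at 50000g in 50 mM Tris-HCl pH 7.2. Incubated with 0.5 nM [3H]MLA and compound for 2.5 h at room temperature with shaking; nonspecific binding with 5 mM (S)-nicotine. PEI-soaked GF/C filtration, scintillation counting. Ki derived; duplicate, 3–7 experiments.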

[3] = Displacement of [3H]methyllycaconitine from chimeric alpha-7nAChR W55A mutant /5HT3A receptor in tsA201 cells; type: cell-based, Homo sapiens; summary of the method: as §1
tsA201 = experiment: Displacement of [3H]methyllycaconitine from chimeric alpha-7nAChR Y93A mutant/5HT3A receptor in tsA201 cells; type: cell-based; conditions: Homo sapiens; summary of the method: as §1
[4] = molecular target: T1, Neuronal acetylcholine receptor subunit alpha-7 (Homo sapiens, UniProt P36544); experiment: Displacement of [3H]methyllycaconitine from alpha7 nAChR in tsA201 cells co-expressed with Ric3; type: cell-based
[5] = molecular target: T2, 5-hydroxytryptamine receptor 3A (Homo sapiens, UniProt P46098); experiment: Antagonist activity at human 5HT3A receptor expressed in HEK293 cells by FMP assay; type: functional, cell-based
T2 sequence (P46098 whole entry): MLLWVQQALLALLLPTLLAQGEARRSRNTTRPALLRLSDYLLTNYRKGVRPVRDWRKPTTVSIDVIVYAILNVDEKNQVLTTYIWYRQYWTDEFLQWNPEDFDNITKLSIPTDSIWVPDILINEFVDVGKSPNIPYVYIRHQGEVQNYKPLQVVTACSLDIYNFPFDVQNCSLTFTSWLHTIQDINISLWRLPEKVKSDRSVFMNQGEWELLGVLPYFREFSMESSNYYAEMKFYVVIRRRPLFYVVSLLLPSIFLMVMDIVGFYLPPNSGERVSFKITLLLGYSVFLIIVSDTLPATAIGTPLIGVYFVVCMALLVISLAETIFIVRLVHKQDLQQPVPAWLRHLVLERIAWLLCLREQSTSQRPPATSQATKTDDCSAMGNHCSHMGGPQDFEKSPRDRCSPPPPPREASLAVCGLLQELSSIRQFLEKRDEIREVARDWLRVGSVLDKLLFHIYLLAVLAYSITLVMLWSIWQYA

[6] = molecular target: Neuronal acetylcholine receptor; alpha4/beta2 (Rattus norvegicus, UniProt P09483+P12390); experiment: Displacement of [3H]epibatidine from rat recombinant alpha-4-beta-2 nAChR in HEK293 cell line; type: cell-based
[7] = molecular target: T1, Neuronal acetylcholine receptor subunit alpha-7; experiment: Displacement of [3H]methyllycaconitine from human alpha-7 in tsA201 cells coexpressed with 5HT3A receptor; type: cell-based
[8] = Displacement of [3H]methyllycaconitine from chimeric alpha-7nAChR S148A mutant /5HT3A receptor in tsA201 cells; type: cell-based, Homo sapiens; summary of the method: as §1

T1 sequence (P36544 whole entry): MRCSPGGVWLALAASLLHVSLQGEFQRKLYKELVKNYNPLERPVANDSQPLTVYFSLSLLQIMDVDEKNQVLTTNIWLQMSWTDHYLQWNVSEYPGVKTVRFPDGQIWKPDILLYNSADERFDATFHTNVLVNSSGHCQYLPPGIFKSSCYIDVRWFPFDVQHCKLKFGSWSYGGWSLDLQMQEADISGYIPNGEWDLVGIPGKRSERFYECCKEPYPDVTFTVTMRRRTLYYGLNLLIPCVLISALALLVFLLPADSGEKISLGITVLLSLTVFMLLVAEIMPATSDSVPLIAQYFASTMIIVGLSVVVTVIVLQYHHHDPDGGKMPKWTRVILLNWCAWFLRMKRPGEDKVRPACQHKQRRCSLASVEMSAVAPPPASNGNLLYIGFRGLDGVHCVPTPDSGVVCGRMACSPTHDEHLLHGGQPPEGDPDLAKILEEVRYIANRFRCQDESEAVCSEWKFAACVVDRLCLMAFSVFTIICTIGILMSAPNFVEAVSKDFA
Chain of Neuronal acetylcholine receptor; alpha4/beta4 (P09483 whole entry): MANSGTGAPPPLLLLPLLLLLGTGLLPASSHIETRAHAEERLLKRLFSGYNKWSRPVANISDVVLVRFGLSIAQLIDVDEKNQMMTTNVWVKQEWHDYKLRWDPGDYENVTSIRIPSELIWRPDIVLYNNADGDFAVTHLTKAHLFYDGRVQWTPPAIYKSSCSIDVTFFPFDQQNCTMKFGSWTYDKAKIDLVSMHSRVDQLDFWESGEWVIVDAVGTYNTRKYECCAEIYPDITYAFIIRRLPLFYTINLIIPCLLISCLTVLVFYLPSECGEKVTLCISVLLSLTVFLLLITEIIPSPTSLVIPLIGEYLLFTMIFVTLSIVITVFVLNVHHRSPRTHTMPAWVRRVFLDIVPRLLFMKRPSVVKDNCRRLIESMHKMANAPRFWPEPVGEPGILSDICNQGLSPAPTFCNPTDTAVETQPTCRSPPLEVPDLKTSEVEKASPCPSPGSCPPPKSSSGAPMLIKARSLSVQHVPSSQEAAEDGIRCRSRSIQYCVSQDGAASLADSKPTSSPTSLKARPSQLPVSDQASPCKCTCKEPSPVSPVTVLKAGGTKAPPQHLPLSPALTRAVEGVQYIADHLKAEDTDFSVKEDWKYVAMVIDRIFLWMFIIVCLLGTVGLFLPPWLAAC
Chain of Neuronal acetylcholine receptor; alpha4/beta4 (P12392 whole entry): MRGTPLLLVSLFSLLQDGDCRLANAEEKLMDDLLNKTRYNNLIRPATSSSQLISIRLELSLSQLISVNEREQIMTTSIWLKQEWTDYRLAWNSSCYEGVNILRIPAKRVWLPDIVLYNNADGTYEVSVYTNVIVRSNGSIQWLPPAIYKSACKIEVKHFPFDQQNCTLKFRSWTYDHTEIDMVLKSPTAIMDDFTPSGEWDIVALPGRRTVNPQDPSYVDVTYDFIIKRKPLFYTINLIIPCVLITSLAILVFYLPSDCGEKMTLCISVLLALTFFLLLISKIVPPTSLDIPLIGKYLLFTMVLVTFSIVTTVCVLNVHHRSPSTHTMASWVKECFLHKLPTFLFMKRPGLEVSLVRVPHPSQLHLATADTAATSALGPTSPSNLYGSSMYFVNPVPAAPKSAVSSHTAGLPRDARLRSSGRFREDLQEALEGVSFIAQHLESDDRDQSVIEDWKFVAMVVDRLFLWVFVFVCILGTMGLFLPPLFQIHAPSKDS
Chain of Neuronal acetylcholine receptor; alpha4/beta2 (P09483 whole entry): as the sequence (P09483 whole entry) above
Chain of Neuronal acetylcholine receptor; alpha4/beta2 (P12390 whole entry): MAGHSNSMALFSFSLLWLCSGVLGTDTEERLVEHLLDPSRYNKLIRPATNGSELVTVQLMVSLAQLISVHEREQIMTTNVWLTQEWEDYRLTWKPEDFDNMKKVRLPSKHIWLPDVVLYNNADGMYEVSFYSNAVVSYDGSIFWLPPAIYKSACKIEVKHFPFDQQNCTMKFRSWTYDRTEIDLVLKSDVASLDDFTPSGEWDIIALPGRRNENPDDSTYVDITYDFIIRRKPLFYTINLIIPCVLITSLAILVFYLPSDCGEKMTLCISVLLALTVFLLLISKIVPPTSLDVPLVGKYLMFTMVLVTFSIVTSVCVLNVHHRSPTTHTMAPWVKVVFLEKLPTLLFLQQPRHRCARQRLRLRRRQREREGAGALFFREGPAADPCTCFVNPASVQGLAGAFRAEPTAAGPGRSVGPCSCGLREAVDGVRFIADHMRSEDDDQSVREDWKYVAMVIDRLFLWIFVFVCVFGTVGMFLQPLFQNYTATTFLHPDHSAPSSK

For O=[N+]([O-])c1ccc(C[N+]23CC[C@@H]4[C@@H]5[C@@H]6[C@@H](OCC=C(C2)[C@@H]6C[C@@H]43)N2c3ccccc3[C@@]34CC[N+]6(Cc7ccc([N+](=O)[O-])cc7)CC7=CCO[C@H]([C@@H]([C@H]23)[C@H]7C[C@@H]46)N5c2ccccc2)cc1.[Br-].[Br-] (some centres not stated), the Ki [1] was over 100000 nM, the pKi ([1]; hek293) was under 4 and the Ki [2] was 32 nM. It also gave a pKi [2] of 7.5, a Ki [3] of 130 nM and a pKi [3] of 6.89. For the same compound, the Activity (tsA201) was “inactive”, the Ki ([4]; read-out: Ki) was 29 nM and the Ki ([4]; read-out: pKi (converted)) was 31.6 nM. The pIC50 ([5]; hek293) was under 4, the IC50 ([5]; read-out: IC50) was over 100000 nM and the pKi ([6]; hek293) was under 4. It also gave a Ki ([6]; read-out: Ki) of over 100000 nM, a Ki ([7]; read-out: Ki) of 22 nM and a Ki ([7]; read-out: pKi (converted)) of 20 nM. For the same compound, the Ki [8] was 160 nM and the pKi [8] was 6.8.
